Source: PubChem (Johns Hopkins Ion Channel Center)
KCNQ1 block = human KCNQ1 channel inhibition; P51787; CHO-K1 KCNQ1, FluxOR thallium flux fluorescence; hits give high values; B-score at 10 µM; 310,000 compounds, 1.3% hits; AID 2642;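 active = compounds whose thallium flux B-score, printed positive for inhibition, exceeds three library SD while starting fluorescence stays within three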;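 note: channel opened by potassium depolarization with thallium stimulus after 20 min compound exposure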
KCNQ1 act = potentiates or activates the human KCNQ1 potassium channel | CHO-K1 KCNQ1, thallium flux FluxOR fluorescence; hits give high values | B-score at 10 µM | 310,000 compounds, 0.35% hits;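 active = fluorescence ratio B-score, a plate-corrected score, at least three library SD, with initial intensity B-score within 5 SD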
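Assay system: CHO-K1 cells stably expressing KCNQ1; Medium: assay buffer with matched DMSO; Also added: K+/Tl+ depolarizing stimulus; Dosing: single dose; Timing: dye 90 min, compound 20 min, room temperature; Measured by: kinetic FluxOR thallium fluorescence, 10-s 1-Hz baseline, 110-s post-stimulus read; Read-out: peak-minus-minimum fluorescence over initial fluorescence, negative-control normalized, B-scored.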
KCNK9 block = blocks the human KCNK9 two-pore domain potassium channel; Q9NPC2; HEK293 KCNK9, FluxOR thallium flux fluorescence; hits give low values; B-score at 10 µM; 310,000 compounds, 1.2% hits;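 active = ratio B-score over 3 SD below the library mean, with starting fluorescence within 5 SD of its mean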;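 note: negative B-score means less thallium flux so channel inhibition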
Target sequence (Q9NPC2 whole entry, looked up, the tested form may be a part): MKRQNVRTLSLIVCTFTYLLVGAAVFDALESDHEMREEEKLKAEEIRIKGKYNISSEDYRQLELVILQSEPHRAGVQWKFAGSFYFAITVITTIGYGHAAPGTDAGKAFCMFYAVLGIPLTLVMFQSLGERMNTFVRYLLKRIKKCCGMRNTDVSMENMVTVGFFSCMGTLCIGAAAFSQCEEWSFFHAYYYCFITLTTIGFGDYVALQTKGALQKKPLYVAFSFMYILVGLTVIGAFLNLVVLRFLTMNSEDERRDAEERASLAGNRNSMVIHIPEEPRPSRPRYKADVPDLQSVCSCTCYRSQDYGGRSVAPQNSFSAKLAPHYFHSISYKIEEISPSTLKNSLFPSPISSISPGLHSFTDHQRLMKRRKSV
Kir21 inh = blocks the mouse Kir2.1 inward-rectifier potassium channel; P35561; HEK293-Kir2.1, FluxOR thallium flux fluorescence; hits give low values; B-score at 10 µM; 310,000 compounds, 0.85% hits;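 active = fluorescence ratio B-score at or below minus 3 SD of library scores, with starting-brightness B-score within 2 SD, cut at about -4.2 in these data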;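 note: channel flux triggered by added potassium and thallium sulfate stimulus; B-score of peak minus minimum fluorescence over baseline after thallium stimulus; more negative B-score means stronger Kir2.1 block with less thallium influx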
KCNK3 block = human KCNK3 channel inhibition, primary screen. 340,000 compounds, 0.84% hits. B-score at 10 µM. O14649. CHO-KCNK3 thallium flux, FluxOR fluorescence; hits give low values;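 active = B-score under library mean minus 4 SD, starting fluorescence ratio at most library mean plus 5 SD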;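 note: more negative B-score means stronger inhibition of thallium flux through KCNK3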
hERG protect = compounds protecting human hERG from proarrhythmic drug block | activation (rescue from dofetilide block), less the hit threshold, % at 10 µM | 310,000 compounds, 0.51% hits | Q12809 | CHO-hERG, FluxOR thallium flux, dofetilide IC70 present;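 active = activation above the mean of controls blocked by dofetilide plus 5 SD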;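 note: thallium influx through hERG after potassium depolarization seen as dye fluorescence rise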
Hits are given with their value; 0 = inactive; - = no result shown. Only some compounds are listed: those with a hit (about 3.7% of all), similar ones and a draw of the others.

SMILES	KCNQ1 block	KCNQ1 act	KCNK9 block	Kir21 inh	KCNK3 block	hERG protect
COc1ccc(CNC(NC(=O)c2ccccc2)(C(F)(F)F)C(F)(F)F)cc1	0	0	0	0	0	0
CCC(NC(=S)NCc1ccc(F)cc1)c1ccccc1 (centres undefined)	0	0	0	-7.4	0	0
CC(C)CCNC(=O)C1CCCCN1S(=O)(=O)c1ccc(F)cc1 (centres undefined)	0	0	0	0	0	5.0
CC(C)(C)c1nc(SCC(=O)N2CCCC2)c2ccccc2n1	0	0	0	0	0	0
O=C(Cc1ccc(Cl)cc1)NNC(=S)NC(=O)c1cccs1	0	0	0	0	0	0
COc1ccc(CCNCC2C(Oc3ccc(Cl)cc3)C(=O)N2c2ccccc2C)cc1OC (centres undefined)	0	0	-6.82	0	0	0
CC(=O)c1cccc(NC(=O)C(OC(=O)c2ccccc2NS(=O)(=O)c2cccs2)c2ccccc2)c1 (centres undefined)	0	0	-7	0	0	0
COc1ccc(OC)c(C2CC(=O)N3CN(c4cccc(Cl)c4C)CSC3=C2C#N)c1 (centres undefined)	0	0	0	0	0	0
CC(C)Oc1ccc(C(CC(=O)NCc2ccco2)c2ccccc2)cc1 (centres undefined)	0	0	-7.2	0	0	0
N=C1/C(=C\c2ccc(-c3cccc(Cl)c3)o2)C(=O)N=C2SC=C(c3ccccc3)N12	0	8	0	0	0	0
Cc1c(C(=O)N(C)CCOc2ccccc2)oc2c(Cl)cccc12	-	-	-	-	-9.3	-
C/C=C/c1ccc(OCC(O)CN(C)Cc2ccc(SC)cc2)c(OC)c1 (centres undefined)	0	0	0	-10.8	0	0
COc1cc2c(cc1OC)CN(C(=O)Cc1c(F)cccc1Cl)CC2	0	0	0	0	0	0
O=C(Nc1ncc([N+](=O)[O-])s1)c1cccc([N+](=O)[O-])c1	8	0	0	0	0	0
N#CC1(Nc2ccc3ccccc3c2)CCCC1	-	-	-	-	0	-
COc1ccc(C)cc1N(C(=O)c1cccc(F)c1)c1nc2ccccc2s1	-	-	-	-	0	-
Cc1ccc(SCCNC(=O)c2ccc(C)c(S(=O)(=O)Nc3cccc(C)c3)c2)cc1	0	0	0	0	-11.4	0
CCCCC(=O)Nc1ccc(NC(=S)NC(=O)CCCCl)cc1OC	0	0	0	0	0	0
COc1ccc(OC)c(NC(=O)CSc2sc3c(O)cc(=O)[nH]c3c2C#N)c1	0	0	0	0	0	0
CCOC(=O)c1sc(NC(=O)c2ccc(OC(C)=O)cc2)nc1C	0	13	0	0	0	0
O=C1CC(c2ccccc2)Sc2nc3ccccc3n21 (centres undefined)	0	0	0	0	0	42.5
CCN(CC)C(=S)SSC(=S)N(CC)CC	0	0	0	-4.46	0	0
CC(C)(C)n1nnnc1C(c1cccs1)N1CCN(Cc2ccccc2)CC1 (centres undefined)	0	0	0	0	0	0
CC(C)Oc1ccc(C(CCN)C2CCCCC2)cc1 (centres undefined)	0	0	0	-8.3	0	0
Cc1ccc(C)c2sc(NC(=O)c3nc4ccccc4s3)nc12	0	25	0	0	0	8.9
SMILES	KCNQ1 block	KCNQ1 act	KCNK9 block	Kir21 inh	KCNK3 block	hERG protect
O=C(N/N=C/c1ccc(Cl)cc1)C1CC12CCC2 (centres undefined)	0	0	0	0	0	0
CCN1C(=O)[C@H]2[C@@H](c3ccc(C)cc3)N3C(=O)N(c4ccc(C(F)(F)F)cc4)C(=O)[C@@]3(Cc3ccccc3)[C@H]2C1=O	0	0	0	0	0	0
Cc1ccsc1/C=N/n1c(COc2ccccc2)n[nH]c1=S	0	0	0	0	0	0
CC(C)CSC1=NSC2=NC(=O)/C(=C\c3cccs3)C(=N)N12	0	8	0	0	0	0
O=C(OC1CCOC1=O)C1CCN(S(=O)(=O)c2ccccc2)CC1 (centres undefined)	-	-	-	-	0	-
COc1ccc(CCC(C)NCc2ccc(C(F)(F)F)cc2)cc1 (centres undefined)	0	0	0	0	0	0
COc1ccccc1-c1cc(C(F)(F)F)nc(NCc2ccco2)n1	0	0	-7.3	0	0	0
COC(=O)C1=NN(C(=O)c2ccc(Cl)cc2)C(O)(c2ccccc2)C1 (centres undefined)	0	39	0	0	0	38.5
CC(C)(C)[C@@H]1COC(=O)[C@@H](Cc2ccc(F)cc2)C/C=C\C[C@H](CC(=O)N(CCO)Cc2ccccc2)C(=O)N1	-	-	-	-	0	-
Cc1cc2nc(N)sc2cc1[N+](=O)[O-]	0	0	0	0	0	5.0
N#Cc1c(-c2ccccc2Cl)cc(-c2ccccc2)nc1Br	9	0	0	0	0	0
Clc1ccc(CN2CCC(Cc3ccccc3)CC2)cc1	0	0	0	-7.5	0	0
COc1ccc2c(CC(=O)OCC(=O)Nc3cccc(C)c3)coc2c1	-	-	-	-	0	-
CC(C)(C)c1ccccc1NC(=O)c1c(O)c2cccc3c2n(c1=O)CC3	7	0	0	0	-	0
CSc1ncccc1C(=O)OCC(=O)Nc1ccc(C)c(S(=O)(=O)N2CCOCC2)c1	-	-	-	-	0	-
CC(C)S(=O)(=O)C1=NSC2=NC(=O)/C(=C\c3ccc(-c4ccccc4)o3)C(=N)N21	8	0	0	0	0	0
COC(=O)C1=C(C)N(Cc2ccccc2)C(=NCc2cccc(Cl)c2)N[C@H]1c1ccccc1	-	-	-	-	0	-
CC(=O)Nc1ccc(NC(=O)CSc2ncc(C(=O)Nc3ccccc3)c(=O)n2C)cc1	7	0	0	0	0	0
Cc1c(NC(=S)NC(=O)c2cccc(Cl)c2)c(=O)n(-c2ccccc2)n1C	0	0	0	0	0	0
CC(C)Sc1nc(C(F)(F)F)cc(=O)n1-c1ccccc1	0	0	0	-4.36	0	0
CC1CCCN(C(=O)NC2CC(=O)N(c3ccc4c(c3)OCCO4)C2)C1 (centres undefined)	0	0	0	0	0	0
Cc1ccccc1NC(=O)C(c1ccccc1)C1CCCC1 (centres undefined)	0	0	0	0	0	0
O=C(O)CC1(CC(=O)NCc2ccc(C(F)(F)F)cc2)CCCCC1	0	0	0	0	0	0
COc1ccccc1NC(=O)C(=O)NNC(=O)COc1ccc2ccccc2c1	0	84	0	0	0	55.6
Cc1ccc(NC(=S)N(CCCN2CCCC2)Cc2cccn2Cc2ccc(Cl)cc2)cc1C	0	0	0	0	0	0
O=c1c2cccnc2n(-c2ccccc2)n1Cc1ccc(Cl)cc1	0	14	0	0	0	0
O=C(NNS(=O)(=O)c1ccccc1Cl)c1nn(-c2ccc(F)cc2)ccc1=O	0	0	0	0	0	0
CC(=O)Nc1cccc(-c2nnc3c4ccccc4c(C)nn23)c1	0	0	0	0	-	52
COc1ccc(NC(=O)COc2cccc(-n3cnnn3)c2)cc1Cl	0	0	0	0	0	0
CCC(C)NC(=O)c1ccccc1NC(=O)COc1ccc(OC)cc1 (centres undefined)	0	0	0	0	0	0
